Data set [1] can be described thus: Cmax in specific pathogen free Sprague-Dawley rat at 2 mg/kg, iv measured after 5 mins by LC-MS/MS analysis. Also on record: dose 2 mg/kg, route intravenous. Format: ADME, organism-based. The conditions noted are these: in vivo.
The nature of data set [2]: Acute toxicity in Kunming mouse assessed as mortality at 500 to 2000 mg/kg, po administered as single dose measured for 1 week. The following applies: in vivo, 168 h. Format: organism-based.
In data set [3] the target is T1, Tyrosine-protein phosphatase non-receptor type 1 (Homo sapiens) (UniProt P18031).
T1 sequence (whole entry): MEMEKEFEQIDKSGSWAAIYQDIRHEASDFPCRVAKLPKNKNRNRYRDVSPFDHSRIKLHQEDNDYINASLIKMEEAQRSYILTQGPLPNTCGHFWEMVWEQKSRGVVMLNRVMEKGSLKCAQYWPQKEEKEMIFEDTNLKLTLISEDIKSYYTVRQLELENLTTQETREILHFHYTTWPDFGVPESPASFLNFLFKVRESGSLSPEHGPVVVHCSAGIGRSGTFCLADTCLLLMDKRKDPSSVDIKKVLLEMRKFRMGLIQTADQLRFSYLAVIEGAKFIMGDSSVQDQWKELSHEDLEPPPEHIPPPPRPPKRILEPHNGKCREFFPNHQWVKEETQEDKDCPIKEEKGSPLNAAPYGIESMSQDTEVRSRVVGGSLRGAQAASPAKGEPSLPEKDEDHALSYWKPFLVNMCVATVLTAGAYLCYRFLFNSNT
As to the kind of experiment: (§1) Binding affinity to human PTP1B (1 to 321 residues) by surface plasmon resonance analysis. An outline of the steps:
(§2)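 PTP1B was immobilized on an SPR chip and the ligand was injected at 6.25, 3.125, 1.562, 0.781 and 0.390 µM. The sensorgrams were curve-fitted to obtain ka and kd, and KD was calculated from these.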

Data set [4] addresses T2, Tyrosine-protein phosphatase non-receptor type 1 (Homo sapiens, UniProt P18031).
T2 sequence (P18031 whole entry): T1 sequence (whole entry)
The data set is described as §1. An outline of the steps:
as §2

Data set [5] has as its target Tyrosine-protein phosphatase non-receptor type 1 (Homo sapiens, UniProt P18031, A27S). Kind of data set: Inhibition of PTP1B A27S mutant (unknown origin).
For data set [6], the system named is Mus musculus. Kind of data set: Antidiabetic activity in BKS db mouse assessed as improvement in insulin sensitivity by measuring decrease in glucose AUC at 100 mg/kg, po administered once daily for 2 weeks followed by insulin challenge and measured up to 120 mins by ITT. Format: functional, organism-based. In a few lines:
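In week 2 of treatment at 100 mg/kg/day p.o., an insulin tolerance test was run in db mice (n = 8) with 0.75 U/kg insulin. Blood glucose was followed over time and the area under the curve was calculated. Values are mean ± SEM.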

Data set [7] in a line: Sub-acute toxicity in Kunming mouse assessed as structural changes in liver at 1000 mg/kg, po administered once daily for 14 days measured 24 hrs post last dose by gomori staining based histological analysis. The following applies: in vivo. Format: organism-based. An outline of the steps:
(§3)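 After 14 days of oral dosing at 1000 mg/kg body wt per day, with vehicle-treated controls, liver, heart, kidney and lung sections were Gomori-stained. Sections were examined for histological structure and cell size.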

The subject of data set [8] is Mus musculus. Kind of data set: Antidiabetic activity in BKS db mouse assessed as reduction in blood glucose level at 100 mg/kg, po administered once daily for 5 weeks measured up to three weeks during compound dosing by glucometry.
For data set [9], the system named is Mus musculus. As to the kind of experiment: Antidiabetic activity in BKS db mouse assessed as reduction in fasting blood glucose level at 100 mg/kg, po administered once daily for 3 weeks prior to 16 hrs fasting followed by glucose challenge and measured after 120 mins by OGTT. Format: functional, organism-based. An outline of the steps:
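After treatment at 100 mg/kg/day p.o., the db mice (n = 8) received an oral glucose load of 2 g/kg. Blood glucose was read 120 min after the load. Values are mean ± SEM.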

Data set [10] can be described thus: Acute toxicity in Kunming mouse assessed as visual toxic effect at 500 to 2000 mg/kg, po administered as single dose measured for 1 week. Format: organism-based. The conditions noted are these: in vivo, 168 h.
Data set [11] in a line: Tmax in specific pathogen free Sprague-Dawley rat at 2 mg/kg, iv by LC-MS/MS analysis. Type of data set: ADME, organism-based. The following applies: in vivo.
Data set [12] can be described thus: Sub-acute toxicity in Kunming mouse assessed as structural changes in kidneys at 1000 mg/kg, po administered once daily for 14 days measured 24 hrs post last dose by gomori staining based histological analysis. Format: organism-based. The conditions noted are these: in vivo. An outline of the steps: as §3
For data set [13], the target named is T3, Tyrosine-protein phosphatase non-receptor type 1 (Mus musculus) (UniProt P35821).
T3 sequence (whole entry): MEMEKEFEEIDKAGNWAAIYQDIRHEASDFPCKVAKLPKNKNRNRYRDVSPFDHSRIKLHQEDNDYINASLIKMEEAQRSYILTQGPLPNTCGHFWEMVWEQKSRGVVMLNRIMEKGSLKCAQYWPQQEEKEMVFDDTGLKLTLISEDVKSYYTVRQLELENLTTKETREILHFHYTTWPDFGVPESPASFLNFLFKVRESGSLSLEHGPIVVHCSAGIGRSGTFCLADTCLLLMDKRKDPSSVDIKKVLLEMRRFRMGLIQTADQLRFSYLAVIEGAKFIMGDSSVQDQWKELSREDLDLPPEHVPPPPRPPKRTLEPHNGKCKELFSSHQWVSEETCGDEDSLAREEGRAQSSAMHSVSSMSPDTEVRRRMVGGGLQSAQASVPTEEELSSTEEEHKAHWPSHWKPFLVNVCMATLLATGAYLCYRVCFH
Kind of data set: Inhibition of PTP1B in PA-stimulated mouse C2C12 cells assessed as increase in JAK2 phosphorylation at Y1007/Y1008 residues preincubated for 1 hr followed by palmitic acid stimulation for 16 hrs and measured by Western blot analysis. Format: cell-based. (In general: Immunoblotting shows a protein as a band on a membrane.)

The nature of data set [14]: Sub-acute toxicity in Kunming mouse assessed as effect on water intake at 1000 mg/kg, po administered once daily for 14 days measured during compound dosing. Format: organism-based. The conditions noted are these: in vivo, 336 h. In a few lines:
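Mice were dosed orally with 1000 mg/kg body wt per day for 14 days alongside a vehicle-dosed group. Water intake, food intake and body weight were tracked over the dosing period and reported as mean ± SEM, n = 10.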

The target in data set [15] is Receptor-type tyrosine-protein phosphatase F (Homo sapiens, UniProt P10586). Kind of data set: Inhibition of LAR (unknown origin).
Receptor-type tyrosine-protein phosphatase F, sequence (P10586 whole entry): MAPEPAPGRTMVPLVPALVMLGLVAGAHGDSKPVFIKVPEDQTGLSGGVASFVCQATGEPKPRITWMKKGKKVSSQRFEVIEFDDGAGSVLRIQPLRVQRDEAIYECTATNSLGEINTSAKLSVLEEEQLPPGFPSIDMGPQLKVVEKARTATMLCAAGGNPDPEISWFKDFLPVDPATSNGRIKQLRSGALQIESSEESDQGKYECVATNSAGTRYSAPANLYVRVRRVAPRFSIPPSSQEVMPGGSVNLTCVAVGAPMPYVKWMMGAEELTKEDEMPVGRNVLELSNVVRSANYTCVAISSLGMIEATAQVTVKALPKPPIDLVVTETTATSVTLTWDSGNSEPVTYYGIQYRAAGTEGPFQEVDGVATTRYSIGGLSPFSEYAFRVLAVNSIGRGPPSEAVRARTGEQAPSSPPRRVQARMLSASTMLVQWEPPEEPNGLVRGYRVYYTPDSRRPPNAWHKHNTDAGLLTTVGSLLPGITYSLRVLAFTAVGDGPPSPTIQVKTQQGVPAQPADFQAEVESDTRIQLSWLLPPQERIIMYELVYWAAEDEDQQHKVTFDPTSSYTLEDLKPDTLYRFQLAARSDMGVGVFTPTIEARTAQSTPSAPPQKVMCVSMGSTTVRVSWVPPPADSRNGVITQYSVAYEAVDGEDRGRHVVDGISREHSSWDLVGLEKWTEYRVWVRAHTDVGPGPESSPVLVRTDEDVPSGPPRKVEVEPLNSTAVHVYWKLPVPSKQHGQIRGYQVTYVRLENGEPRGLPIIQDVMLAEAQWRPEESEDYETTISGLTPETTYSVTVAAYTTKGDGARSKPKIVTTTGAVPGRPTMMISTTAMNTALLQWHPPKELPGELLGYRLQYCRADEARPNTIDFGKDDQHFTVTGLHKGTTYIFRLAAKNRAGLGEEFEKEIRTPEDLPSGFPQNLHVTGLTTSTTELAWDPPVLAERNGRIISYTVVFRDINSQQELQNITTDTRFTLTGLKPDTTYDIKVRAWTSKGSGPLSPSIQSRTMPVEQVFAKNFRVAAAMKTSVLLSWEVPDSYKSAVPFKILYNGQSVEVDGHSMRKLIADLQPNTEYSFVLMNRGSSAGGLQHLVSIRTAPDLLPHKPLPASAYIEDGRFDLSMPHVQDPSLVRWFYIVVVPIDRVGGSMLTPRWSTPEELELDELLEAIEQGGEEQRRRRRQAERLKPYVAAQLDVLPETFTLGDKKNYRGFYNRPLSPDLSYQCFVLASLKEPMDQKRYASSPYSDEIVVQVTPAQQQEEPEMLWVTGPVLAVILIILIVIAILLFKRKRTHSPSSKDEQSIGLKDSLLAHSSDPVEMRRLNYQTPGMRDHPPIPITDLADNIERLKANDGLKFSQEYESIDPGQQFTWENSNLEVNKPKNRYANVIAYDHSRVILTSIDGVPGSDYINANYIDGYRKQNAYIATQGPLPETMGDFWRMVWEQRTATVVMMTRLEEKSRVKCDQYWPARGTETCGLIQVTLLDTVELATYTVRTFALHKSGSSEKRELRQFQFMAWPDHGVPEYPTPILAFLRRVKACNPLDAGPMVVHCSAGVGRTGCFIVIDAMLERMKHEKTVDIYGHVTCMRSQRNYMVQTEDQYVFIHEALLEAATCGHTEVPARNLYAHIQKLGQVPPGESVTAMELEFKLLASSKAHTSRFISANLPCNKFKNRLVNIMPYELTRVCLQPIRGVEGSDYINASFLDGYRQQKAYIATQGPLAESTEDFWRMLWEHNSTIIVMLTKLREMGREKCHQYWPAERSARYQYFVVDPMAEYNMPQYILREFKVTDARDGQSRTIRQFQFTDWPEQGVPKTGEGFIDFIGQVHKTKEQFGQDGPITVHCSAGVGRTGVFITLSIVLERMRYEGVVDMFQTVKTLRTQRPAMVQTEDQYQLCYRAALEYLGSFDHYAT
Data set [16] in a line: Sub-acute toxicity in Kunming mouse assessed as visual toxic effect at 1000 mg/kg, po administered once daily for 14 days measured during compound dosing. Format: organism-based. The following applies: in vivo, 336 h.
Data set [17] is described as follows: Acute toxicity in Kunming mouse assessed as effect on water intake at 500 to 2000 mg/kg, po administered as single dose measured for 1 week. Type of data set: organism-based. The conditions noted are these: in vivo, 168 h.
The test system of data set [18] is Mus musculus. As to the kind of experiment: Antiobesity activity in BKS db mouse assessed as decrease in abdominal fat weight at 100 mg/kg, po administered once daily for 5 weeks. Type of data set: functional, organism-based. In a few lines:
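Diabetic BKS db mice, n = 8 per group, were given 100 mg/kg/day orally for five weeks. Vehicle- and metformin-treated db mice and vehicle-treated BKS mice served as controls. Food intake, water intake and body weight were followed weekly, and abdominal fat pads were weighed at the end. Values are mean ± SEM.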

Data set [19] can be described thus: Sub-acute toxicity in Kunming mouse assessed as mortality at 1000 mg/kg, po administered once daily for 14 days measured during compound dosing. Type of data set: organism-based. The conditions noted are these: in vivo, 336 h.
Data set [20] deals with Mus musculus. Kind of data set: Antidiabetic activity in BKS db mouse assessed as blood glucose level at 100 mg/kg, po administered once daily for 5 weeks measured post last dose by glucometry (reference value: 28 mM). Type of data set: functional.

SMILES strings stand for the structures. Calls of active or inactive are those of the source. The rule behind the calls is not given here.

As usually defined, the Cmax is the maximum level reached in the sampled fluid or tissue. What is called Kd is the concentration at which binding is half-saturated. Low readings indicate higher affinity, high ones lower affinity. For orientation: IC50 means the concentration that gives 50% inhibition. A low value points to greater potency. Broadly, the Tmax is the time from dosing to the highest level.

Tyrosine-protein phosphatase non-receptor type 1 (Homo sapiens, UniProt P18031, A27S), sequence (P18031 whole entry A27S): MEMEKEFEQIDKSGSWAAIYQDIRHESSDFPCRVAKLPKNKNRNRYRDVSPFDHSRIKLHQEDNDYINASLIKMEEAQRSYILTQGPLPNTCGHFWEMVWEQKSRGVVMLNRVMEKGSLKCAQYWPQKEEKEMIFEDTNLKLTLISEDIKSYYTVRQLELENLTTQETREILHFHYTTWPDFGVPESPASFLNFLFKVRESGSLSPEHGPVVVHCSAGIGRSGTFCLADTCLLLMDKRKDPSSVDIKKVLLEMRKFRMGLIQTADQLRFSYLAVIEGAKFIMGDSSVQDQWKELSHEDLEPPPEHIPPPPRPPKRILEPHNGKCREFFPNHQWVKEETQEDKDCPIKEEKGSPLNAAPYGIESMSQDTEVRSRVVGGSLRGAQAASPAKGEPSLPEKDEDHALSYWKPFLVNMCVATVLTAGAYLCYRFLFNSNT

Take `CCOc1ccc(Oc2ccc(-c3cnc(-c4cc(O)c(O)c(Br)c4Br)o3)cc2)cc1`: in data set [1], the Cmax worked out at 3.35 µM. In addition, the Activity result was “Non-Toxic” in data set [2]; “Dose-dependent effect” in data set [3]; “Non-Toxic” in data set [7]; “Non-Toxic” in data set [10]; “Non-Toxic” in data set [12]; “Non-Toxic” in [14]. For the same molecule, the Activity result in [16] was “Non-Toxic”; in data set [17], “Non-Toxic”; in data set [19], “Non-Toxic”; in the data set with Mus musculus [20], 18 mM. In data set [4], this molecule gave an equilibrium dissociation constant (Kd) of 2240 nM. The IC50 in [5] is 1780 nM; in data set [15] it was more than 36800 nM. Also, the outcome in the data set on Mus musculus [6], in the data set on Mus musculus [9] and with Mus musculus [18] was Active. In the data set with Mus musculus [8], the outcome was inactive. In addition, the Tmax in data set [11] is 5 min. In addition, the inhibition entry in data set [13] is “Dose-dependent effect”.

(Values after ChEMBL document CHEMBL4400525, “Toward a treatment of diabesity: In vitro and in vivo evaluation of uncharged bromophenol derivatives as a new series of PTP1B inhibitors” (Eur J Med Chem, 2019).)
